Measured values from the array DNA melting data of Ke et al. (doi:10.1101/2024.01.08.574731).

How the values were obtained:
[1] = folding enthalpy; higher = less favourable; fluorescence melt of hairpins on a sequencing array, two-state fit; conditions: sodium 0.088 M
Procedure, shortened: (§1)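 Cy3 signals were normalised both to pre-quench Cy3 and to control constructs. They came from library hairpins carrying annealed Cy3 and quencher oligos on a sequenced MiSeq flow cell, imaged in 50 mM Na-HEPES pH 8.0, 25 mM NaCl, in 2.5 °C steps up to 60 °C. Bootstrapped two-state fits gave melting temperature and folding enthalpy, and four replicates were combined by inverse variance. Fitted temperatures were then raised by 9.35 °C to match UV melts.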

[2] = melting temperature; fluorescence melt of hairpins on a sequencing array, two-state fit, raised by 9.35 °C to match UV melts; conditions: sodium 0.088 M
Procedure, shortened: as §1

Row | Sequence | folding enthalpy [1] [kcal/mol] | Tm [2] [°C]
1 | GGAGTCGAAAGACCATCC ((((((....)))..))) | -11.2 | 29.5
2 | GTCGTTCCGAAAGGAGAC (((..(((....)))))) | -22 | 35.1
3 | GTGGGAGGAAACTCCCGC (.(((((....))))).) | -33.4 | 56.7
4 | GTGCACGAAAGTGGGCAC ((((((....)))..))) | -22.6 | 52.6
5 | GACTCAGAAATGAGTC ((((((....)))))) | -35.9 | 54.5
6 | GATCCGGAGTCGGATC ((((((....)))))) | -36.4 | 55.7
7 | GCGGCCGGAAACAGCCGC (((((.(....).))))) | -22.9 | 64.8
8 | GCTCACCGAAAGGTCAGC (((.(((....))).))) | -26.3 | 44.2
9 | GCAGCGGGAAACCGCTAC (.(((((....))))).) | -11.3 | 40.2
10 | GGGTTCCGAAAGGAGCCC (((.(((....))).))) | -39.8 | 67.1
11 | GATCCCCCTTGGGATC ((((((....)))))) | -39.8 | 57.7
12 | GTGTAGGGAAACCTGCAC (((.(((....))).))) | -29.7 | 50.3
13 | GGTTGCGAAAGCATACC ((((((....))).))) | -28.7 | 51.8
14 | GGTATCGAAAGATGGACC ((((((....)))..))) | -15.2 | 28.9
15 | GGGAGTGGAAACACTCTC (.(((((....))))).) | -25.1 | 51.7
16 | GGACACGAAAGTGACTCC ((((((....)))..))) | -14.2 | 40.6
17 | GGTCACGAAAGTGAGACC ((((((....)))..))) | -15.7 | 45.8
18 | GATCCTCTGGAGGATC ((((((....)))))) | -39.5 | 58.3
19 | GAAAGGGGAAACCCTTCC (.(((((....))))).) | -19.7 | 32.1
20 | GCTCCCGAAAGGGCAAGC ((((((....)))..))) | -15.9 | 42.2
21 | GAAAATGGAAACATTTTC (((((((....))))))) | -44.6 | 51
22 | CGCGGAACAATCCGCG ((((((....)))))) | -37 | 61.5
23 | GTGGACGAAAGTCATCAC ((((((....)))..))) | -13.1 | 36.3

Row | Sequence | folding enthalpy [1] [kcal/mol] | Tm [2] [°C]
24 | GTGGTGGGAAACCGTCAC (((..((....))..))) | -19.8 | 38.4
25 | GGTGGCGAAAGCCCACC ((((((....))).))) | -17.5 | 61.7
26 | GTTGGACGAAAGTCGAAC (((.(((....))).))) | -16.8 | 49.1
27 | GGAGGCGAAAGCCTATCC ((((((....)))..))) | -9.28 | 40.8
28 | GATCTCATAGAGATC ((((((...)))))) | -38.3 | 55.2
29 | GATGTGACGAAAGTCATC (((..(((....)))))) | -12 | 34.2
30 | GCGTAGGGAAACCTGCGC (((.(((....))).))) | -37.7 | 58.9
31 | GATCGGGAATCCGATC ((((((....)))))) | -38.6 | 64.8
32 | GATCGATAAATCGATC ((((((....)))))) | -39.9 | 52.3
33 | GGATTTGGAAACGAATCC (((((.(....).))))) | -34.9 | 46.1
34 | GCTACGCGAAAGCTTTGC ((.(.((....)).).)) | -13 | 36.7
35 | CGCTGGAAACAGCG (((((....))))) | -31.2 | 66.2
36 | GATCGCATGAGCGATC ((((((....)))))) | -27.4 | 69.3
37 | GCCTTCGGAAACGAAGAC (.(((((....))))).) | -18.4 | 43.3
38 | GATCTAGACCTAGATC ((((((....)))))) | -32.8 | 47.2
39 | GAGGATGCGAAAGCACTC (((..(((....)))))) | -14.2 | 34.9
40 | GAACTCCCGAAAGGGTTC (((..(((....)))))) | -12.6 | 31.7
41 | GTAACCCCGAAAGGGTAC (((..(((....)))))) | -13.6 | 35
42 | GCGTCGATACGC ((((....)))) | -19.2 | 52.2
43 | GAATCCGAAAGGATTC ((((((....)))))) | -37 | 66.5
44 | GGATAGGGAAACTTATCC (((((.(....).))))) | -30.3 | 35.7
45 | GATCCTCGCAGGATC ((((((...)))))) | -33.8 | 55.5
46 | GATCAAGCACTTGATC ((((((....)))))) | -38.4 | 50.4

Row | Sequence | folding enthalpy [1] [kcal/mol] | Tm [2] [°C]
47 | GATCTGGACACAGATC ((((((....)))))) | -38.8 | 58.5
48 | GTGCCAGGAAACTGGTAC ((.((((....)))).)) | -29.9 | 53.8
49 | GTAGTCCGAAAGGATAC (((.(((....)))))) | -15.8 | 38
50 | GTTCCGGGAAACTGGGAC ((.((.(....).)).)) | -28.2 | 41.4
51 | GCCAGACGAAAGTCAGGC (((.(((....))).))) | -32.6 | 64.8
52 | GCTGGATCGAAAGATAGC (((..(((....)))))) | -21 | 30.8
53 | GATCGCCGGTGCGATC ((((((....)))))) | -35.1 | 66
54 | CGTCCGGAAACGGTGACG ((((((....)))..))) | -21.9 | 41
55 | GGCACATCGAAAGATGCC (((..(((....)))))) | -14.7 | 42.8
56 | GCATAGCGAAAGCCAGGC ((.(.((....)).).)) | -12.3 | 32.9
57 | GTTGAGGGAAACCTTGAC ((..(((....)))..)) | -12 | 29.7
58 | GGCGTTCGAAAGAAAGCC (((.(((....))).))) | -34.1 | 56.8
59 | GGTGTCGAAAGACTTACC ((((((....)))..))) | -17.7 | 37.4
60 | GGGTAGCGAAAGCTGCCC (((.(((....))).))) | -33.5 | 69.2
61 | GCCGAGCGAAAGCTACGC ((..(((....)))..)) | -12.1 | 45.8
62 | GGCGACGGAAACGTCGTC (.(((((....))))).) | -26.5 | 67.9
63 | GTCACCCGAAAGGGCGAC (((.(((....))).))) | -35.7 | 58.9
64 | GGCCGAGGAAACCCGACC ((.((.(....).)).)) | -24.9 | 34
65 | GGCGCTGGAAACGGTGCC (((.(.(....).).))) | -31.2 | 52.7
66 | GCGTTGCGAAAGCACAGC ((..(((....)))..)) | -20.9 | 51.1
67 | GATCCCCGATGGGATC ((((((....)))))) | -34.5 | 60.9
68 | GTCCGTGGAAACATGGAC ((((.((....)).)))) | -36.9 | 53.6
69 | ACGGAGAAATCCGT (((((....))))) | -19 | 49.2

Row | Sequence | folding enthalpy [1] [kcal/mol] | Tm [2] [°C]
70 | GGGTGCGAAAGCACTCCC ((((((....)))..))) | -10.4 | 53.5
71 | GTGATGCGAAAGCAACAC (((.(((....))).))) | -33.4 | 56.4
72 | GCTCGCGAAAGCGCAAGC ((((((....)))..))) | -12.4 | 48.5
73 | GATCAACGCTTGATC ((((((...)))))) | -31.4 | 42
74 | GGAGCCCCGAAAGGGTCC (((..(((....)))))) | -20.4 | 47.4
75 | GATCAACGCATTGATC ((((((....)))))) | -34.6 | 46.2
76 | GGAACTGGAAACAGTTCC (((((((....))))))) | -42.7 | 65.7
77 | GATCGATGTCTCGATC ((((((....)))))) | -39 | 51.5
78 | GCTAGGCGAAAGCCGGGC ((..(((....)))..)) | -16 | 60
79 | GTATGCGAAAGCACGTAC ((((((....)))..))) | -8.02 | 34.1
80 | GTATGGAAACATAC (((((....))))) | -23.5 | 43.4
81 | GATCTACCTGTAGATC ((((((....)))))) | -39.4 | 52.8
82 | GCGCGGCGAAAGCCCCGC (((.(((....))).))) | -37.7 | 59.4
83 | GTCGGGCGAAAGCCGGAC (((.(((....))).))) | -27.7 | 67.7
84 | GGCACTGCGAAAGCAGCC (((..(((....)))))) | -8.74 | 35.9
85 | GACCCCGGAAACGGAGTC (((.(((....))).))) | -31.4 | 47.2
86 | GAACGCGGAAACGCGTCC (.(((((....))))).) | -9.64 | 47.8
87 | GGGCCTTCGAAAGAACCC (((..(((....)))))) | -7.96 | 30.4
88 | GATCAGATTGCTGATC ((((((....)))))) | -39.4 | 49.5
89 | GATCACAGTCGTGATC ((((((....)))))) | -44.9 | 56.2
90 | GCGTCCGAAAGGAACGC ((((((....))).))) | -35.7 | 64.9
91 | GTTCCTCGAAAGAGAAC (((.(((....)))))) | -24.1 | 36.3
92 | GTAATTGGAAACAATTAC (((((((....))))))) | -45.9 | 50.4
